# Laboratory results: ChEMBL document CHEMBL3102726, “Synthesis of tricyclic fused coumarin sulfonates and their inhibitory effects on LPS-induced nitric oxide and PGE2 productions in RAW 264.7 macrophages” (Bioorg Med Chem Lett, 2014)
# The source made the active and inactive calls. The rule behind the calls is not given here.
# Experiments:
# RAW264.7 [1] = assay: Antiinflammatory activity against mouse RAW264.7 cells assessed as inhibition of LPS-induced iNOS protein expression administered 1 hr prior to LPS-challenge measured after 24 hrs by SDS-PAGE analysis; assay type: functional, cell-based
# Procedure, shortened: (§1)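 RAW 264.7 macrophages were pretreated for 1 h with or without 0.01, 0.1, 0.5, 1, 5 or 10 µM compound, then stimulated with LPS (10 ng/mL) for 24 h. Cell lysates were run on SDS–PAGE and transferred to PVDF. Blots were probed with iNOS and COX-2 antibodies, with β-actin as internal control.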
# RAW264.7 [2] = assay: Antiinflammatory activity against mouse RAW264.7 cells assessed as inhibition of LPS-induced COX2 protein expression administered 1 hr prior to LPS-challenge measured after 24 hrs by SDS-PAGE analysis; assay type: functional, cell-based; procedure, shortened: as §1
# [3] = molecular target: T1, Prostaglandin G/H synthase 2 (Homo sapiens) (UniProt P35354); assay: Inhibition of LPS-induced recombinant COX2 (unknown origin) activity expressed in mouse RAW264.7 cells at 0.1 to 5 uM after 10 mins; assay type: cell-based
# T1 sequence (whole entry): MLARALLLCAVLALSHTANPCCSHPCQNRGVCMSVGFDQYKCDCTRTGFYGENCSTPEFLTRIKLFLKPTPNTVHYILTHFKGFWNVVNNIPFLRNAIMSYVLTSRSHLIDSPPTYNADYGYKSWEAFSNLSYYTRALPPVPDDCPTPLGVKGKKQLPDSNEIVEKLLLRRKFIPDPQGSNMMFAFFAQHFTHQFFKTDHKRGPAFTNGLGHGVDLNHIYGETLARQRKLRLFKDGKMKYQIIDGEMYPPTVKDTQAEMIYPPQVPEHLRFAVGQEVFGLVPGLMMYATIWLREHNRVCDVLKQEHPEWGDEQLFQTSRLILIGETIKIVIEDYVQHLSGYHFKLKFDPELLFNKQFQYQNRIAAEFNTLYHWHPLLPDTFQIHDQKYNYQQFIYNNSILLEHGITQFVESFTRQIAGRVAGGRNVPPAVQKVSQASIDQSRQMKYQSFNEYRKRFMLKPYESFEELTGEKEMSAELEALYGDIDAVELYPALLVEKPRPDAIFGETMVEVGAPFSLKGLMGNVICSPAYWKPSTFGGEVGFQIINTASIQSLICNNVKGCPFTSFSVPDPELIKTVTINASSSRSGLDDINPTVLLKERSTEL
# RAW264.7 [4] = assay: Ratio of L-NIL IC50 to compound IC50 for mouse RAW264.7 cells; assay type: functional
# RAW264.7 [5] = assay: Antiinflammatory activity against mouse RAW264.7 cells assessed as inhibition of LPS-induced PGE2 production at 5 uM administered 1 hr prior to LPS-challenge measured after 24 hrs by EIA; assay type: functional
# Procedure, shortened: (§2)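 Single-concentration PGE₂ assay in LPS-stimulated RAW 264.7 cells: test compounds at 5 µM, reference NS398 at 3 µM. PGE₂ in culture media was quantified by EIA. Values are means ± SD of three independent experiments.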
# RAW264.7 [6] = assay: Antiinflammatory activity against mouse RAW264.7 cells assessed as inhibition of LPS-induced NO production at 5 uM after 24 hrs by Griess assay; assay type: functional
# Procedure, shortened: (§3)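 Single-concentration NO assay: test compounds at 5 µM, reference L-NIL at 20 µM, in LPS-stimulated RAW 264.7 cells. Nitrite in the medium was measured by Griess reaction (A540). Values are means ± SD of three independent experiments.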
# RAW264.7 [7] = assay: Antiinflammatory activity against mouse RAW264.7 cells assessed as inhibition of LPS-induced PGE2 production administered 1 hr prior to LPS-challenge measured after 24 hrs by EIA; assay type: functional, cell-based
# Procedure, shortened: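 Cells were pretreated for 1 h with compound at 0.1, 1, 10, 100 or 1000 nM, then given LPS (10 ng/mL) for 24 h. PGE₂ in culture media was quantified by EIA kit. Values are means ± SD of three independent experiments; ANOVA with Dunnett's post hoc test.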
# RAW264.7 [8] = assay: Antiinflammatory activity against mouse RAW264.7 cells assessed as inhibition of LPS-induced NO production after 24 hrs by Griess assay; assay type: functional, cell-based; settings: RAW264.7, 24 h
# Procedure, shortened: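 Cells were plated at 4 × 10⁵/well in DMEM with 10% FBS at 37 °C, 5% CO₂. They were incubated 24 h with LPS (1 µg/mL) plus compound at 1.60–100 µM. Medium was mixed 1:1 with Griess reagent (sulfanilamide/naphthylethylenediamine in phosphoric acid) for 10 min at room temperature, then A540 was read against fresh medium blanks.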
# RAW264.7 [9] = assay: Cytotoxicity against mouse RAW264.7 cells after 24 hrs by MTT assay; assay type: cell-based; settings: RAW264.7, 24 h
# Procedure, shortened: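 Cells were seeded at 10⁵/well and exposed to various concentrations of compound for 24 h. Viability was read by colorimetric MTT assay.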
# [10] = molecular target: T2, Nitric oxide synthase, inducible (Mus musculus) (UniProt P29477); assay: Inhibition of LPS-induced iNOS activity in mouse RAW264.7 cells at 1 to 10 uM after 12 hrs
# T2 sequence (whole entry): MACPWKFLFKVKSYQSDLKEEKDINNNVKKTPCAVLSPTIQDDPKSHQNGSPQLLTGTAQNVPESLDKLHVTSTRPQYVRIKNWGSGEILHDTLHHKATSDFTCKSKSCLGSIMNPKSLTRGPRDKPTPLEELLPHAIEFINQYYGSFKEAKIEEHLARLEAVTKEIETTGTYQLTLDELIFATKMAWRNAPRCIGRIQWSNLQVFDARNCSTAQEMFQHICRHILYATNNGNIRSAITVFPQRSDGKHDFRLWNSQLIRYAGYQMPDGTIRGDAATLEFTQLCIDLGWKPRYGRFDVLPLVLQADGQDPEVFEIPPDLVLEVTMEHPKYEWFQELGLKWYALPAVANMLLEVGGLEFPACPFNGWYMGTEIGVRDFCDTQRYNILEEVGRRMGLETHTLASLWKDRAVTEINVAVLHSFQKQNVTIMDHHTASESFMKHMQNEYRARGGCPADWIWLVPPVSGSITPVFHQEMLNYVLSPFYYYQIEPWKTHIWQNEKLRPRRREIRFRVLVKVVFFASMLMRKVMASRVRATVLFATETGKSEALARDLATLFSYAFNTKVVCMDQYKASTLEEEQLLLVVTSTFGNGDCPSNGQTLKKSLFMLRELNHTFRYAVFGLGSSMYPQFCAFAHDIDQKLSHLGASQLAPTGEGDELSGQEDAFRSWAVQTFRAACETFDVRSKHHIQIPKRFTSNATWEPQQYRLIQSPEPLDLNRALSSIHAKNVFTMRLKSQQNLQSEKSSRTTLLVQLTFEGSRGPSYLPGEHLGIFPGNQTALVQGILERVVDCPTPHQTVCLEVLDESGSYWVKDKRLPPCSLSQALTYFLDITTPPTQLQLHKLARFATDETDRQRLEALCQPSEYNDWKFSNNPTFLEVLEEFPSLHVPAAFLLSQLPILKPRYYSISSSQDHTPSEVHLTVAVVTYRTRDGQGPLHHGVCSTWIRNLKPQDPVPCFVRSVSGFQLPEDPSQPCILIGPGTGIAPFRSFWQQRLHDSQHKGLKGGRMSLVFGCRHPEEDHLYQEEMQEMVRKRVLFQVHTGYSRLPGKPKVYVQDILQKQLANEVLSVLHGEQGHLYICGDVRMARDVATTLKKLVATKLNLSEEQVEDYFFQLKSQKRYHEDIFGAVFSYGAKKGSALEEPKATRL
# RAW264.7 [11] = assay: Antiinflammatory activity against mouse RAW264.7 cells assessed as inhibition of LPS-induced NO production administered 1 hr prior to LPS-challenge measured after 24 hrs by Griess assay; assay type: functional, cell-based
# Procedure, shortened: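 RAW 264.7 cells were grown in DMEM with 10% FBS, penicillin and streptomycin at 37 °C under 5% CO2, then plated at 4 × 10^5 cells/well. Culture medium was mixed 1:1 with Griess reagent (equal volumes of 1% sulfanilamide in 5% phosphoric acid and 0.1% naphthylethylenediamine·HCl) for 10 min at room temperature, and nitrite was read at 540 nm against fresh-medium blanks.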
# RAW264.7 [12] = assay: Antiinflammatory activity against mouse RAW264.7 cells assessed as inhibition of LPS-induced NO production at 20 uM after 24 hrs by Griess assay; assay type: functional; settings: RAW264.7, 24 h; procedure, shortened: as §3
# RAW264.7 [13] = assay: Ratio of NS398 IC50 to compound IC50 for mouse RAW264.7 cells; assay type: functional
# RAW264.7 [14] = assay: Antiinflammatory activity against mouse RAW264.7 cells assessed as inhibition of LPS-induced PGE2 production at 3 uM administered 1 hr prior to LPS-challenge measured after 24 hrs by EIA; assay type: functional, cell-based; procedure, shortened: as §2
Structure (SMILES),IC50 (RAW264.7 [7]) [µM],IC50 (RAW264.7 [9]) [µM],inhibition (RAW264.7 [5]),inhibition (RAW264.7 [6]),further results
O=c1oc2cc(OS(=O)(=O)c3ccc(C(F)(F)F)cc3)ccc2c2c1CCCCC2,0.00645,> 100,,,"inhibition (RAW264.7 [1]): Active; inhibition (RAW264.7 [2]): Dose-dependent effect; inhibition [3]: Active; Ratio IC50 (RAW264.7 [4]): 5.24; inhibition (INH) (RAW264.7 [5]): 91.48%; inhibition at 5 µM (RAW264.7 [6]; RAW264.7, 24 h): 65.8%; IC50 (RAW264.7 [8]): 3.84 µM; inhibition [10]: inactive"
Cc1ccc(S(=O)(=O)Oc2ccc3c4c(c(=O)oc3c2)CCCCCC4)cc1,0.00675,> 100,Active,Active,IC50 (RAW264.7 [8]): 40.7 µM
NS(=O)(=O)Oc1ccc2c3c(c(=O)oc2c1)CCCCC3 [IROSUSTAT],0.081,,,,IC50 (RAW264.7 [11]): 85.8 µM; inhibition (RAW264.7 [11]): Dose-dependent effect; inhibition (RAW264.7 [7]): Dose-dependent effect
CC(=N)NCCCC[C@H](N)C(=O)O [L-NIL],,,,,inhibition at 20 µM (RAW264.7 [12]): 50%; IC50 (RAW264.7 [8]): 20.1 µM
CCS(=O)(=O)Oc1ccc2c3c(c(=O)oc2c1)CCCCCC3,,21.5,Active,Active,
CS(=O)(=O)Oc1ccc2c3c(c(=O)oc2c1)CCCCCC3,,24.5,Active,Active,
O=c1oc2cc(OS(=O)(=O)C3CC3)ccc2c2c1CCCCC2,,20.3,Active,Active,
O=c1oc2cc(OS(=O)(=O)C3CC3)ccc2c2c1CCCCCC2,,10.5,Active,Active,
CCCS(=O)(=O)Oc1ccc2c3c(c(=O)oc2c1)CCCCCC3,0.00402,9.2,Active,Active,Ratio IC50 (RAW264.7 [13]): 1.74; IC50 (RAW264.7 [8]): 10 µM
O=c1oc2cc(OS(=O)(=O)c3ccccc3)ccc2c2c1CCCCCC2,,> 100,,Active,
CS(=O)(=O)Nc1ccc([N+](=O)[O-])cc1OC1CCCCC1 [NS-398],0.00701,,,,inhibition (RAW264.7 [14]): Active
O=c1oc2cc(OS(=O)(=O)c3ccc(C(F)(F)F)cc3)ccc2c2c1CCCCCC2,0.00604,> 100,,Active,IC50 (RAW264.7 [8]): 75.3 µM
CCS(=O)(=O)Oc1ccc2c3c(c(=O)oc2c1)CCCCC3,,23.4,Active,Active,
O=c1oc2cc(OS(=O)(=O)c3ccccc3)ccc2c2c1CCCCC2,,> 100,Active,Active,
CCCS(=O)(=O)Oc1ccc2c3c(c(=O)oc2c1)CCCCC3,,23.9,Active,Active,
CS(=O)(=O)Oc1ccc2c3c(c(=O)oc2c1)CCCCC3,,90.8,Active,Active,
Cc1ccc(S(=O)(=O)Oc2ccc3c4c(c(=O)oc3c2)CCCCC4)cc1,,> 100,Active,Active,
